Laboratory results taken from ChEMBL document CHEMBL3414539, “Quantum chemistry calculation-aided structural optimization of combretastatin A-4-like tubulin polymerization inhibitors: improved stability and biological activity” (J Med Chem, 2015).

Assays:
HT-29 [1] = assay: Growth inhibition of human HT-29 cells by MTT assay; assay type: functional, cell-based
Procedure, shortened: (§1)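 MTT assay in SKOV3 ovarian and HT-29 colon carcinoma cells, absorbance read at 570 nm. Triplicate wells in at least three independent assays; average IC50 reported.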

SK-OV-3 = assay: Growth inhibition of human SKOV3 cells by MTT assay; assay type: functional, cell-based; procedure, shortened: as §1
[2] = Stability assessed as cis-trans isomerization equilibrium by mesuring remaining compound level at 1.5 x 10^-2 M exposed to UV-visible light irradiation after 1.5 hrs by LC-HRMS method; assay type: physicochemical; conditions: read-out: Stability
[3] = Stability assessed as cis-trans isomerization equilibrium by mesuring remaining compound level at 1.5 x 10^-2 M exposed to UV-visible light irradiation after 22 hrs by LC-HRMS method; assay type: physicochemical; conditions: read-out: Stability
[4] = Stability assessed as cis-trans isomerization equilibrium at 1.5 x 10^-2 M under natural light conditions after 7 days by LC-HRMS method; assay type: physicochemical; conditions: 168 h, 15000 µM
Tubulin = Tubulin (Bos taurus, UniProt Q6B856+Q862L2+Q862F3); assay: Inhibition of bovine brain tubulin polymerization incubated for 60 mins by microplate reader based turbidimetry
HT-29 [5] = assay: Antitumor activity against human HT-29 cells xenografted in BALB/c mouse assessed as reduction in tumor volume at 50 and 150 mg/kg, ip administered once daily and measured on day 18; assay type: functional, organism-based; design: dose 150 mg/kg
Procedure, shortened: (§2)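 Female BALB/c nude mice (18–20 g) bearing HT-29 xenografts of around 100 mm³, randomized into six animals/treatment and twelve controls. Drug or vehicle given ip once a day for 18 days. Tumor volume and body weight recorded on d0 and d18. T/C (%) derived from relative tumor volume (Vt/Vo). Body weight change given as mean in g.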

HT-29 [6] = assay: Antitumor activity against human HT-29 cells xenografted in BALB/c mouse assessed as reduction in tumor volume at 150 mg/kg, ip administered once daily for 18 days; assay type: functional; conditions: route intraperitoneal; procedure, shortened: as §2
HT-29 [7] = assay: Antitumor activity against human HT-29 cells xenografted in BALB/c mouse assessed as reduction in tumor volume at 50 mg/kg, ip administered once daily for 18 days; assay type: functional; conditions: route intraperitoneal; procedure, shortened: as §2
Mus musculus [8] = assay: Toxicity in human HT-29 cells xenografted BALB/c mouse assessed as change in body weight at 150 mg/kg, ip administered once daily for 18 days (reference value: 2.5 g); assay type: organism-based; design: dose 150 mg/kg, route intraperitoneal; conditions: in vivo, 432 h; procedure, shortened: as §2
Mus musculus [9] = assay: Toxicity in human HT-29 cells xenografted BALB/c mouse assessed as change in body weight at 50 mg/kg, ip administered once daily for 18 days (reference value: 2.5 g); assay type: organism-based; design: dose 50 mg/kg, route intraperitoneal; conditions: in vivo, 432 h

| Compound | IC50 (HT-29 [1]) | IC50 (SK-OV-3) | remaining at 1.5 h, 15000 µM [2] | IC50 (Tubulin) | further results |
| --- | --- | --- | --- | --- | --- |
| COc1ccc(/C=C2\c3cc(OC)c(OC)c(OC)c3CC[C@H]2O)cc1C | 3970 nM | 1340 nM |  |  |  |
| COc1ccc(/C=C2\c3cc(OC)c(OC)c(OC)c3CC[C@H]2O)cc1O | 790 nM | 1590 nM |  |  |  |
| COc1ccc(/C=C2\c3cc(OC)c(OC)c(OC)c3CC[C@@H]2O)cc1[N+](=O)[O-] | 1590 nM | 4640 nM |  |  |  |
| COc1ccc(/C=C2\c3cc(OC)c(OC)c(OC)c3CC[C@H]2O)cc1C(N)=O | 550 nM | 1920 nM |  |  |  |
| COc1ccc(/C=C2\c3cc(OC)c(OC)c(OC)c3CC[C@@H]2O)cc1C#N | 5 nM | 20 nM |  |  |  |
| COc1ccc(/C=C2\c3cc(OC)c(OC)c(OC)c3CC[C@H]2O)cc1C#N | 200 nM | 600 nM |  |  |  |
| COc1ccc(/C=C2\c3cc(OC)c(OC)c(OC)c3CC[C@@H]2O)cc1O | 260 nM | 1060 nM |  |  |  |
| COc1ccc2c(c1)CC[C@H](O)/C2=C/c1cc(OC)c(OC)c(OC)c1 | 1 nM | 1 nM | 98.9% | 0.41 µM | remaining at 22 h, 15000 µM [3]: 90.2%; Stability [4]: Stable; inhibition (HT-29 [5]): Dose-dependent effect; T/C (HT-29 [6]): 37%; T/C (HT-29 [7]): 61%; Activity (Mus musculus [8]): 1.8 g; Activity (Mus musculus [9]): 2.3 g |
| COc1ccc2c(c1)CCC(=O)/C2=C/c1cc(OC)c(OC)c(OC)c1 | 130 nM | 2 nM | 52.8% | 3.93 µM |  |
| COc1ccc(/C=C2\c3cc(OC)c(OC)c(OC)c3CC[C@@H]2O)cc1C(N)=O | 550 nM | 1440 nM |  |  |  |
| COc1ccc(/C=C\c2cc(OC)c(OC)c(OC)c2)cc1O [COMBRETASTATIN A4] | 1 nM | 1 nM | 99.1% |  | remaining at 22 h, 15000 µM [3]: 84%; Stability [4]: Stable; T/C (HT-29 [7]): 52%; Activity (Mus musculus [9]): 1.7 g |
| COc1ccc(/C=C2\c3cc(OC)c(OC)c(OC)c3CC[C@@H]2O)cc1N | 160 nM | 740 nM |  |  |  |
| COc1ccc2c(c1)CC[C@@H](O)/C2=C/c1cc(OC)c(OC)c(OC)c1 | 900 nM | 2020 nM | 99.2% | > 10 µM | remaining at 22 h, 15000 µM [3]: 92%; Stability [4]: Stable |
| COc1ccc(/C=C2\c3cc(OC)c(OC)c(OC)c3CC[C@@H]2O)cc1 | 2460 nM | 7030 nM | 99.4% | > 10 µM | remaining at 22 h, 15000 µM [3]: 92.6%; Stability [4]: Stable |
| COc1ccc(/C=C2\c3cc(OC)c(OC)c(OC)c3CC[C@@H]2O)cc1C | 2560 nM | 730 nM |  |  |  |
| COc1ccc(/C=C2\c3cc(OC)c(OC)c(OC)c3CC[C@H]2O)cc1 | 2600 nM | 3780 nM | 99.1% | > 10 µM | remaining at 22 h, 15000 µM [3]: 93%; Stability [4]: Stable |
| COc1ccc(/C=C2\c3cc(OC)c(OC)c(OC)c3CC[C@H]2O)cc1[N+](=O)[O-] | > 10000 nM | > 10000 nM |  |  |  |
| COc1ccc(/C=C2\c3cc(OC)c(OC)c(OC)c3CC[C@H]2O)cc1F | 220 nM | 720 nM |  |  |  |
| COc1ccc(/C=C2\c3cc(OC)c(OC)c(OC)c3CC[C@H]2O)cc1N | 910 nM | 1870 nM |  |  |  |
| COc1ccc(/C=C2\c3cc(OC)c(OC)c(OC)c3CC[C@@H]2O)cc1F | 3 nM | 1 nM |  | 5.7 µM |  |
